In the library only some 4.3% were active in any assay of this set; here they are far more common.
TAAR1 ag = human TAAR1 agonism. Q96RJ0. CHO RD-HGA16 TAAR1, Fluo-8 calcium fluorescence; vehicle wells 0%, saturating PEA agonist 100%. activation, % at 3 µM. hit rate 0.99% among 360,000. AID 624467;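 active means activation above the mean activation of all test compounds in the run plus 3 SD, cut at about 38% in these data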
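Assay system – CHO-derived RD-HGA16 cells with stable Gα16 and human TAAR1 · Compound dosing – one-point dosing at 3 µM (nominal) · Incubation – 17-24 h seeding, 75 min 37 °C dye, 30 min RT · Measured by – kinetic Fluo-8 calcium fluorescence · Control set – DMSO vehicle as 0%, PEA at EC100 as 100% · Repeats – single well for each compound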
TAAR1 antag = human TAAR1 antagonism. hit rate 1.5% among 360,000. inhibition, % at 3 µM. Q96RJ0. CHO RD-HGA16 TAAR1, Fluo-8 calcium fluorescence, antagonist;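 active means inhibition above a per-plate cutoff, the mean inhibition of test compounds on that plate plus 3 SD, cut at about 49% in these data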
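Test system: hTAAR1-expressing CHO RD-HGA16 cells, Gα16-coupled; Probe or stimulus: EC80 β-phenethylamine stimulus; Compound dosing: single nominal final test compound concentration of 3 µM; Timing: 140 s kinetic read after compound, 140 s after agonist; Signal: Fluo-8 calcium-sensitive fluorescence; Measure: % inhibition of agonist calcium response; Controls: DMSO and EC80 PEA controls.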
GalR3 antag = antagonists of human GalR3; AID 651719; HEK293 GalR3-CNG cAMP membrane potential fluorescence; galR3 body fused to GalR1 C-terminus; O60755; inhibition, % at 3 µM; hit rate 0.44% among 360,000;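 active means inhibition above the screen-wide average plus 3 SD, cut at about 13% in these data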;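 further: forskolin and galanin both at EC90 stimulate the cells; cAMP rise reported by CNG channel membrane potential dye signal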
Target sequence (O60755 1-299 limits assumed): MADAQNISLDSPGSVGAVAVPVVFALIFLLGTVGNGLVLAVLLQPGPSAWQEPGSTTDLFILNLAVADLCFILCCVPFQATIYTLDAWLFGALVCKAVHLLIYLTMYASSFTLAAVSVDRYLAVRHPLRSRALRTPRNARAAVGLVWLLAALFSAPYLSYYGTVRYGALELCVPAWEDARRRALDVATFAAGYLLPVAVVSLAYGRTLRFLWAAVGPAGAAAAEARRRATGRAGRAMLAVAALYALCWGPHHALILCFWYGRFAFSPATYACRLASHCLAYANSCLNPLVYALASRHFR
CHO parental Ca = signal in parental CHO cells, OX1R antagonist counter-screen; parental CHO-K1, ATP-induced calcium, Fluo-8 fluorescence; inhibition, % at 5.6 µM; hit rate 0.63% among 330,000; AID 463079;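 active means inhibition above that plate's mean sample inhibition plus 3 SD, cut at about 26% in these data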
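Test system: untransfected parental CHO cell line. Compound: one dose, 5.6 µM nominal. Detection: intracellular calcium via Fluo-8 no-wash fluorescent dye. Measure: % inhibition. Benchmarks: ATP-challenged DMSO wells low, unchallenged DMSO wells high.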
OX1R antag-1 = human HCRTR1 antagonism. O43613. CHO/OX1R cells, Fluo-8 calcium fluorescence, orexin A. inhibition, % at 5 µM. hit rate 0.43% among 330,000;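 active means inhibition above its plate's threshold, mean inhibition of all tested compounds on the plate plus 3 SD, cut at about 37% in these data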
Target sequence (O43613 whole entry, looked up): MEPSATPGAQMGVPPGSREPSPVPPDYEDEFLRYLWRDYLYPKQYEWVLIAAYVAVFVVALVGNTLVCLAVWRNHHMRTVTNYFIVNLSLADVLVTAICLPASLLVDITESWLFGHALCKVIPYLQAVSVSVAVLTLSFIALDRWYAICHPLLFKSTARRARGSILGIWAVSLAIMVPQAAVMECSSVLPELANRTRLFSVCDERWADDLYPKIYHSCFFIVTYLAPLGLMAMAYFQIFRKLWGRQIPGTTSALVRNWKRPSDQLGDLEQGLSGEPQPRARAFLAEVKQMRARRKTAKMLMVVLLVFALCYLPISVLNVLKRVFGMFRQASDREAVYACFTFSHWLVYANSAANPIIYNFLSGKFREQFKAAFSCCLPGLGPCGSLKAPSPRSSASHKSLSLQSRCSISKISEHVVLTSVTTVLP
OX1R antag-2 = OX1R (human) antagonism; hit rate 1.8% among 330,000; O43613; OX1R-expressing cells, FRET antagonist read-out; AID 485270; inhibition, % at 6.6 µM; in the data active means inhibition mostly above about 38%, no sharp cut-off; inactive means mostly below about 40%
nonsel antag count = counter-screen for TAAR1 antagonists: nonselective antagonists. shares compounds with TAAR1 antag. counterscreen cell line, calcium fluorescence, antagonist mode. inhibition, % at 3 µM. hit rate 77% among 2,400; in the data active means inhibition above about 22%;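 further: CHO-Ga16 host cells stimulated with ATP at an EC80 level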
TAAR1 ant conf = confirmation of human TAAR1 antagonists; shares compounds with TAAR1 antag; TAAR1-expressing cells, fluorescence antagonist read-out; inhibition, % at 3 µM; hit rate 40% among 2,400; in the data active means inhibition above about 49%;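 further: CHO-Ga16 host cells challenged with agonist PEA near its EC80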
Ga16 nonsel ag = counter-screen for TAAR1 antagonists: nonselective Ga16 agonists; shares compounds with TAAR1 antag; Ga16-expressing cells, calcium fluorescence, agonist counterscreen; activation, % at 3 µM; hit rate 18% among 2,400; in the data active means activation above about 12%
TAAR1 ag count = TAAR1 agonism, antagonist counter-screen | shares compounds with TAAR1 antag | hTAAR1 cell line, fluorescence activation, agonist mode | activation, % at 3 µM | hit rate 2% among 2,400 | AID 651955; in the data active means activation above about 37%;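 further: CHO cells stably expressing TAAR1 with calcium dye readout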
Large screens that a line does not name were inactive (follow-up assays come after a bar, where shown).

CC1(c2ccccc2)NC(=O)N(CC(=O)Nc2ccccc2N2CCCC2)C1=O (configuration not stated)	none
CCN(CC)C(=O)CSc1nc2c(sc(=S)n2CC)c(=O)n1-c1ccccc1	none
CCCCCc1cc(=O)oc2c(C(CCN3CCCC3)c3ccc(N(C)C)cc3)c(OC)cc(OC)c12 (configuration not stated)	none
CCc1cc(=O)oc2cc(C)cc(OCC(=O)NCCc3c[nH]c4ccccc34)c12	TAAR1 antag 68.8 | nonsel antag count 29.1 | TAAR1 ant conf inactive | Ga16 nonsel ag inactive | TAAR1 ag count inactive
CC(=O)c1cccc(OCC(=O)Nc2ccccc2N2CCOCC2)c1	TAAR1 antag 51 | nonsel antag count inactive | TAAR1 ant conf inactive | Ga16 nonsel ag inactive | TAAR1 ag count inactive
NC(=O)c1nsc(C(=O)N(Cc2ccco2)C(C(=O)NCc2ccc(F)cc2)c2ccc(O)cc2)c1N (configuration not stated)	TAAR1 antag 78 | nonsel antag count 37 | TAAR1 ant conf 56 | Ga16 nonsel ag inactive | TAAR1 ag count inactive
COc1ccc(CCNC2=C(Cl)C(=O)N(CCc3ccc(OC)c(OC)c3)C2=O)cc1OC	TAAR1 antag 74 | nonsel antag count 44 | TAAR1 ant conf 60 | Ga16 nonsel ag inactive | TAAR1 ag count inactive
N#CC(c1ccc(Cl)cc1)c1nc2ccccc2nc1C(F)(F)F (configuration not stated)	TAAR1 antag 57 | nonsel antag count inactive | TAAR1 ant conf inactive | Ga16 nonsel ag inactive | TAAR1 ag count inactive
Cc1cccc(N2CCN(C(=O)c3ccccn3)CC2C)c1 (configuration not stated)	none
CC(=O)c1cccc(NC(=O)c2cccc3c(-c4cccc(C(N)=O)c4)coc23)c1	TAAR1 antag 85 (no result: CHO parental Ca, OX1R antag-1, OX1R antag-2) | nonsel antag count 42 | TAAR1 ant conf 56 | Ga16 nonsel ag 13 | TAAR1 ag count inactive
COc1ccc(CN2CCC(n3nccc3NC(=O)C3CC3)CC2)c(Cl)c1OC	none
CC(C)(C)NC(=O)COC(=O)c1ccccc1OCC(=O)Nc1ccc(Br)cc1	TAAR1 antag 51.0 | nonsel antag count 23.8 | TAAR1 ant conf inactive | Ga16 nonsel ag inactive | TAAR1 ag count inactive
CCOc1ccc2[nH]c3c(NCCc4ccc(OC)c(OC)c4)ncnc3c2c1	TAAR1 antag 51 | nonsel antag count inactive | TAAR1 ant conf inactive | Ga16 nonsel ag inactive | TAAR1 ag count inactive
COC(=O)C1(CC2CC(c3cccc(Br)c3)=NO2)CCN(C(=O)OC(C)(C)C)CC1 (configuration not stated)	TAAR1 antag 71 | nonsel antag count 29 | TAAR1 ant conf 64 | Ga16 nonsel ag inactive | TAAR1 ag count inactive
CN(C)S(=O)(=O)c1cccc(NC(=O)COc2ccccc2C(=O)Nc2ccccc2)c1	TAAR1 antag 72.3 (no result: CHO parental Ca, OX1R antag-1, OX1R antag-2) | nonsel antag count 52.8 | TAAR1 ant conf 65.1 | Ga16 nonsel ag 14.0 | TAAR1 ag count inactive
Cc1cc(C)cc(OCC(=O)NNC(=O)c2cc3ccccc3o2)c1	none
CC(=O)c1ccc(NC(=O)c2ccc(S(=O)(=O)N3CCCC3)cc2)cc1	none
COc1cc2c(cc1OC)-c1nnnn1C(C)(C)C2	none
Cn1c(CCN2CCCC2)nc2cc(NS(=O)(=O)c3ccc(Cl)cc3)ccc21	none
Cc1ccc2nc3c(cc(C(=O)NCc4ccccc4)c(=N)n3CCCn3ccnc3)c(=O)n2c1	none (no result: CHO parental Ca, OX1R antag-1, OX1R antag-2)
CC(=NO)C1CCC2C3CCC4=CC(=NO)CCC4(C)C3C(=O)CC12C (configuration not stated)	none (no result: CHO parental Ca, OX1R antag-1, OX1R antag-2)
OCC1OC(c2ccc(OCc3ccccc3)cc2OCc2ccccc2)C(O)C1O (configuration not stated)	none (no result: CHO parental Ca, OX1R antag-1, OX1R antag-2)
S=C(NC1CCCCC1)N(CCc1nc2ccccc2[nH]1)C1CCCC1	TAAR1 antag 54 | nonsel antag count 28 | TAAR1 ant conf inactive | Ga16 nonsel ag inactive | TAAR1 ag count inactive
COc1cc(NC(=O)c2cccc3c(-c4cccnc4)coc23)cc(OC)c1OC	TAAR1 antag 76 (no result: CHO parental Ca, OX1R antag-1, OX1R antag-2) | nonsel antag count 29 | TAAR1 ant conf 59 | Ga16 nonsel ag 16 | TAAR1 ag count inactive
COc1ccc(/C=N/NC(=O)c2nn(-c3ccc(C)c(C)c3)c(=O)c3ccccc23)cc1	none
CN(Cc1cnn(-c2ccc(F)cc2)c1)C(=O)[C@H]1O[C@@H](n2ccc(=O)[nH]c2=O)[C@H](O)[C@@H]1O	none (no result: CHO parental Ca, OX1R antag-1, OX1R antag-2)
CCN(CC)S(=O)(=O)c1cc(NC(=O)c2ccccc2OCc2c(C)noc2C)ccc1C	TAAR1 antag 63.6 (no result: CHO parental Ca, OX1R antag-1, OX1R antag-2) | nonsel antag count 24.3 | TAAR1 ant conf inactive | Ga16 nonsel ag inactive | TAAR1 ag count inactive
c1ccc(-c2nc3ccccc3nc2-c2ccc(CN3CCC(c4nc5ccccc5[nH]4)CC3)cc2)cc1	TAAR1 antag 53 (no result: CHO parental Ca, OX1R antag-1, OX1R antag-2) | nonsel antag count 34 | TAAR1 ant conf inactive | Ga16 nonsel ag 16 | TAAR1 ag count inactive
C=CCNC(=O)/C(=C\C=C\c1ccccc1)NC(=O)c1ccccc1Cl	TAAR1 antag 61.6 | nonsel antag count 24.9 | TAAR1 ant conf inactive | Ga16 nonsel ag inactive | TAAR1 ag count inactive
CSCC[C@H](NC(=O)c1cccc(S(=O)(=O)N2CCCCC2)c1)c1nc2ccccc2[nH]1	none
CC(=O)c1ccc(NC(=O)COc2ccccc2C(=O)Nc2ccccc2)cc1	TAAR1 antag 73.3 | nonsel antag count 45.0 | TAAR1 ant conf 67.1 | Ga16 nonsel ag 14.6 | TAAR1 ag count inactive
COC(=O)/C=C/c1ccccc1CN1[C@@H](CC(=O)OC)c2ccccc2S1(=O)=O	TAAR1 antag 107 | nonsel antag count inactive | TAAR1 ant conf inactive | Ga16 nonsel ag inactive | TAAR1 ag count inactive
COc1ccccc1CN(C(=O)CNC(=O)c1ccco1)C(C(=O)NCC1CCCO1)c1ccccc1 (configuration not stated)	TAAR1 antag 68 | nonsel antag count 32 | TAAR1 ant conf inactive | Ga16 nonsel ag inactive | TAAR1 ag count inactive
NNC(=O)C1CCCN1S(=O)(=O)c1ccc(Cl)cc1 (configuration not stated)	none
Cc1cc(C)c(S(=O)(=O)N2CCCOC2CNC(=O)C(=O)NCCc2c[nH]c3ccccc23)c(C)c1 (configuration not stated)	TAAR1 antag 75 | nonsel antag count 52 | TAAR1 ant conf 68 | Ga16 nonsel ag 18 | TAAR1 ag count inactive

Assay outcomes from PubChem BioAssay.
